Test results published in ChEMBL document CHEMBL5724801, “EUbOPEN Chemogenomics Library - Multiplex” (2024).
Several values for one entry are separate records, joined by “and”; a condition that tells them apart may be missing. Identical values can stand only once.

Tested on: Fibroblast
Assay: Multiplex assay against human fibroblast
Assay type: toxicity, cell-based
Summary of the method: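 Live cells were stained at seeding with Hoechst33342, BioTracker Green Microtubule Cytoskeleton Dye, MitoTracker Red and Annexin V Alexa Fluor 680. Following compound addition, they were imaged on a CQ1 microscope at 37°C and 5% CO2 and gated by CellPathfinder machine learning into Hoechst high-intensity objects or normal cells, with normal cells split into healthy, pyknosed or fragmented nuclei and pyknosed cells into mitotic or apoptotic. Tubulin, mitochondrial-mass and membrane-permeability phenotypes are per cents of healthy-nucleus cells.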

[1] = 12 h, 1 µM, compound concentration 1 uM
[2] = 12 h, 10 µM, compound concentration 10 uM
[3] = 24 h, 1 µM, compound concentration 1 uM
[4] = 24 h, 10 µM, compound concentration 10 uM
[5] = 48 h, 1 µM, compound concentration 1 uM
[6] = 48 h, 10 µM, compound concentration 10 uM

Compound: CCCCC1=NC2(CCCC2)C(=O)N1Cc1ccc(-c2ccccc2-c2nnn[nH]2)cc1 [IRBESARTAN]
- Population Apoptotic (%) [1]: 40% and 38%
- Population Fragmented Nuclei (%) [1]: 14% and 24%
- Population Healthy Nuclei (%) [1]: 67% and 55%
- Population Hoechst High Intensity Objects (%) [1]: 1% and 3%
- Population Membrane Permeable-Phenotype (%) [1]: 0% and 7%
- Population Mitochondria Different-Phenotype (%) [1]: 5% and 2%
- Population Mitotic Cells (%) [1]: 59% and 61%
- Population Normal (%) [1]: 98% and 96%
- Population Pyknosed Nuclei (%) [1]: 17% and 20%
- Population Tubulin-Different-Phenotype (%) [1]: 28% and 43%
- Total Cell Count [1]: 159 and 187
- Population Apoptotic (%) [2]: 60% and 45%
- Population Fragmented Nuclei (%) [2]: 11% and 32%
- Population Healthy Nuclei (%) [2]: 74% and 48%
- Population Hoechst High Intensity Objects (%) [2]: 3% and 7%
- Population Membrane Permeable-Phenotype (%) [2]: 3% and 12%
- Population Mitochondria Different-Phenotype (%) [2]: 4% and 3%
- Population Mitotic Cells (%) [2]: 40% and 54%
- Population Normal (%) [2]: 96% and 92%
- Population Pyknosed Nuclei (%) [2]: 13% and 18%
- Population Tubulin-Different-Phenotype (%) [2]: 37% and 53%
- Total Cell Count [2]: 151 and 129
- Population Apoptotic (%) [3]: 47% and 31%
- Population Fragmented Nuclei (%) [3]: 19% and 25%
- Population Healthy Nuclei (%) [3]: 69% and 57%
- Population Hoechst High Intensity Objects (%) [3]: 2% and 3%
- Population Membrane Permeable-Phenotype (%) [3]: 1%
- Population Mitochondria Different-Phenotype (%) [3]: 3% and 0%
- Population Mitotic Cells (%) [3]: 52% and 68%
- Population Normal (%) [3]: 97% and 96%
- Population Pyknosed Nuclei (%) [3]: 10% and 16%
- Population Tubulin-Different-Phenotype (%) [3]: 22% and 40%
- Total Cell Count [3]: 170 and 183
- Population Apoptotic (%) [4]: 56% and 45%
- Population Healthy Nuclei (%) [4]: 74% and 47%
- Population Hoechst High Intensity Objects (%) [4]: 1% and 2%
- Population Membrane Permeable-Phenotype (%) [4]: 3% and 8%
- Population Mitochondria Different-Phenotype (%) [4]: 7% and 5%
- Population Mitotic Cells (%) [4]: 44% and 55%
- Population Normal (%) [4]: 98% and 97%
- Population Pyknosed Nuclei (%) [4]: 16%
- Population Tubulin-Different-Phenotype (%) [4]: 37% and 60%
- Total Cell Count [4]: 155 and 125
- Population Apoptotic (%) [5]: 60% and 55%
- Population Fragmented Nuclei (%) [5]: 21% and 31%
- Population Healthy Nuclei (%) [5]: 69% and 58%
- Population Hoechst High Intensity Objects (%) [5]: 3% and 2%
- Population Membrane Permeable-Phenotype (%) [5]: 0% and 2%
- Population Mitochondria Different-Phenotype (%) [5]: 4% and 1%
- Population Mitotic Cells (%) [5]: 40% and 44%
- Population Normal (%) [5]: 96% and 97%
- Population Pyknosed Nuclei (%) [5]: 8% and 10%
- Population Tubulin-Different-Phenotype (%) [5]: 31% and 39%
- Total Cell Count [5]: 173 and 178
- Population Apoptotic (%) [6]: 61% and 37%
- Population Fragmented Nuclei (%) [6]: 14% and 37%
- Population Healthy Nuclei (%) [6]: 66% and 48%
- Population Hoechst High Intensity Objects (%) [6]: 2% and 0%
- Population Membrane Permeable-Phenotype (%) [6]: 1% and 3%
- Population Mitochondria Different-Phenotype (%) [6]: 5% and 1%
- Population Mitotic Cells (%) [6]: 38% and 62%
- Population Normal (%) [6]: 97% and 99%
- Population Pyknosed Nuclei (%) [6]: 18% and 13%
- Population Tubulin-Different-Phenotype (%) [6]: 38% and 58%
- Total Cell Count [6]: 141 and 117

Compound: COC(=O)C1=C(C)NC(C)=C(C(=O)OC(C)C)C1c1cccc2nonc12 (stereo not given) [ISRADIPINE]
- Population Apoptotic (%) [1]: 16.67% and 18.92%
- Population Fragmented Nuclei (%) [1]: 8.07% and 3.38%
- Population Healthy Nuclei (%) [1]: 65.84% and 81.01%
- Population Hoechst High Intensity Objects (%) [1]: 0%
- Population Membrane Permeable-Phenotype (%) [1]: 3.77% and 3.12%
- Population Mitochondria Different-Phenotype (%) [1]: 7.55% and 11.98%
- Population Mitotic Cells (%) [1]: 83.33% and 81.08%
- Population Normal (%) [1]: 100%
- Population Pyknosed Nuclei (%) [1]: 26.09% and 15.61%
- Population Tubulin-Different-Phenotype (%) [1]: 15.09% and 16.15%
- Total Cell Count [1]: 161 and 237
- Population Fragmented Nuclei (%) [2]: 12.61% and 3.08%
- Population Healthy Nuclei (%) [2]: 63.04% and 75.33%
- Population Hoechst High Intensity Objects (%) [2]: 0%
- Population Membrane Permeable-Phenotype (%) [2]: 5.52% and 7.02%
- Population Mitochondria Different-Phenotype (%) [2]: 17.24% and 19.3%
- Population Mitotic Cells (%) [2]: 94.64% and 77.55%
- Population Normal (%) [2]: 100%
- Population Pyknosed Nuclei (%) [2]: 24.35% and 21.59%
- Population Tubulin-Different-Phenotype (%) [2]: 40% and 48.54%
- Total Cell Count [2]: 230 and 227
- Population Apoptotic (%) [3]: 18.52% and 21.74%
- Population Fragmented Nuclei (%) [3]: 12.43% and 8.5%
- Population Healthy Nuclei (%) [3]: 72.97% and 82.19%
- Population Hoechst High Intensity Objects (%) [3]: 0%
- Population Membrane Permeable-Phenotype (%) [3]: 5.93% and 2.46%
- Population Mitochondria Different-Phenotype (%) [3]: 1.48% and 4.93%
- Population Mitotic Cells (%) [3]: 81.48% and 78.26%
- Population Normal (%) [3]: 100%
- Population Pyknosed Nuclei (%) [3]: 14.59% and 9.31%
- Population Tubulin-Different-Phenotype (%) [3]: 12.59% and 16.26%
- Total Cell Count [3]: 185 and 247
- Population Fragmented Nuclei (%) [4]: 9.72% and 2.69%
- Population Healthy Nuclei (%) [4]: 68.83% and 76.23%
- Population Hoechst High Intensity Objects (%) [4]: 0%
- Population Membrane Permeable-Phenotype (%) [4]: 4.12%
- Population Mitochondria Different-Phenotype (%) [4]: 8.82% and 15.88%
- Population Mitotic Cells (%) [4]: 98.11% and 80.85%
- Population Normal (%) [4]: 100%
- Population Pyknosed Nuclei (%) [4]: 21.46% and 21.08%
- Population Tubulin-Different-Phenotype (%) [4]: 39.41% and 47.06%
- Total Cell Count [4]: 247 and 223
- Population Apoptotic (%) [5]: 30% and 23.53%
- Population Fragmented Nuclei (%) [5]: 7.14% and 6.07%
- Population Healthy Nuclei (%) [5]: 81.87% and 87.04%
- Population Hoechst High Intensity Objects (%) [5]: 0%
- Population Membrane Permeable-Phenotype (%) [5]: 2.01% and 1.4%
- Population Mitotic Cells (%) [5]: 70% and 76.47%
- Population Normal (%) [5]: 100%
- Population Pyknosed Nuclei (%) [5]: 10.99% and 6.88%
- Population Tubulin-Different-Phenotype (%) [5]: 10.07% and 17.21%
- Total Cell Count [5]: 182 and 247
- Population Apoptotic (%) [6]: 33.33% and 50%
- Population Fragmented Nuclei (%) [6]: 9.58% and 5.05%
- Population Healthy Nuclei (%) [6]: 85.42% and 89.45%
- Population Hoechst High Intensity Objects (%) [6]: 0%
- Population Membrane Permeable-Phenotype (%) [6]: 1.46% and 8.72%
- Population Mitochondria Different-Phenotype (%) [6]: 14.63% and 8.72%
- Population Mitotic Cells (%) [6]: 66.67% and 50%
- Population Normal (%) [6]: 100%
- Population Pyknosed Nuclei (%) [6]: 5% and 5.5%
- Population Tubulin-Different-Phenotype (%) [6]: 24.39% and 55.38%
- Total Cell Count [6]: 240 and 218

Compound: CC(C)(C)c1cc(C(C)(C)C)c(NC(=O)c2c[nH]c3ccccc3c2=O)cc1O [IVACAFTOR]
- Population Apoptotic (%) [1]: 10.53% and 22.22%
- Population Healthy Nuclei (%) [1]: 60.13% and 75%
- Population Hoechst High Intensity Objects (%) [1]: 0%
- Population Membrane Permeable-Phenotype (%) [1]: 1.09% and 0.74%
- Population Mitotic Cells (%) [1]: 89.47% and 77.78%
- Population Normal (%) [1]: 100%
- Population Pyknosed Nuclei (%) [1]: 24.84% and 20%
- Population Tubulin-Different-Phenotype (%) [1]: 15.22% and 9.63%
- Total Cell Count [1]: 153 and 180
- Population Apoptotic (%) [2]: 15.07% and 33.33%
- Population Fragmented Nuclei (%) [2]: 15.18% and 7.21%
- Population Healthy Nuclei (%) [2]: 46.6% and 73.87%
- Population Hoechst High Intensity Objects (%) [2]: 0%
- Population Membrane Permeable-Phenotype (%) [2]: 0% and 3.05%
- Population Mitochondria Different-Phenotype (%) [2]: 21.35% and 13.41%
- Population Mitotic Cells (%) [2]: 84.93% and 66.67%
- Population Normal (%) [2]: 100%
- Population Pyknosed Nuclei (%) [2]: 38.22% and 18.92%
- Population Tubulin-Different-Phenotype (%) [2]: 24.72% and 29.27%
- Total Cell Count [2]: 191 and 222
- Population Apoptotic (%) [3]: 2.7% and 8%
- Population Fragmented Nuclei (%) [3]: 9.82% and 4.92%
- Population Healthy Nuclei (%) [3]: 67.48% and 81.42%
- Population Hoechst High Intensity Objects (%) [3]: 0%
- Population Membrane Permeable-Phenotype (%) [3]: 3.64% and 2.01%
- Population Mitochondria Different-Phenotype (%) [3]: 10.91% and 10.07%
- Population Mitotic Cells (%) [3]: 97.3% and 92%
- Population Normal (%) [3]: 100%
- Population Pyknosed Nuclei (%) [3]: 22.7% and 13.66%
- Population Tubulin-Different-Phenotype (%) [3]: 11.82% and 11.41%
- Total Cell Count [3]: 163 and 183
- Population Apoptotic (%) [4]: 13.85% and 28.57%
- Population Fragmented Nuclei (%) [4]: 9.6% and 8.97%
- Population Healthy Nuclei (%) [4]: 53.67% and 78.48%
- Population Hoechst High Intensity Objects (%) [4]: 0%
- Population Membrane Permeable-Phenotype (%) [4]: 2.11% and 0.57%
- Population Mitochondria Different-Phenotype (%) [4]: 21.05% and 24.57%
- Population Mitotic Cells (%) [4]: 86.15% and 71.43%
- Population Normal (%) [4]: 100%
- Population Pyknosed Nuclei (%) [4]: 36.72% and 12.56%
- Population Tubulin-Different-Phenotype (%) [4]: 45.26% and 44%
- Total Cell Count [4]: 177 and 223
- Population Fragmented Nuclei (%) [5]: 10.22% and 4.66%
- Population Healthy Nuclei (%) [5]: 83.33% and 86.53%
- Population Hoechst High Intensity Objects (%) [5]: 0%
- Population Membrane Permeable-Phenotype (%) [5]: 1.94% and 0%
- Population Mitotic Cells (%) [5]: 75% and 94.12%
- Population Normal (%) [5]: 100%
- Population Pyknosed Nuclei (%) [5]: 6.45% and 8.81%
- Population Tubulin-Different-Phenotype (%) [5]: 7.74% and 11.98%
- Total Cell Count [5]: 186 and 193
- Population Apoptotic (%) [6]: 21.88% and 28.57%
- Population Fragmented Nuclei (%) [6]: 11.48% and 7.92%
- Population Healthy Nuclei (%) [6]: 73.21% and 86.25%
- Population Hoechst High Intensity Objects (%) [6]: 0%
- Population Membrane Permeable-Phenotype (%) [6]: 0.65% and 0.97%
- Population Mitochondria Different-Phenotype (%) [6]: 25.49% and 13.53%
- Population Mitotic Cells (%) [6]: 78.12% and 71.43%
- Population Normal (%) [6]: 100%
- Population Pyknosed Nuclei (%) [6]: 15.31% and 5.83%
- Population Tubulin-Different-Phenotype (%) [6]: 24.18% and 39.61%
- Total Cell Count [6]: 209 and 240
